The term inhibition denotes the drop in the measured response relative to a control, in per cent.

Molecules are shown by their SMILES. This is one part of the list. Unmarked numbers belong to inactive results. Active and inactive are the calls of the source.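 The calls were made as follows: active = average inhibition over triplicates above the hit cutoff set in the earlier primary screen (cut at about 25% in these data); inactive = the rest.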

In the experiment the target is ADP-ribosylation factor GTPase-activating protein 1 (Rattus norvegicus) (UniProt Q62848). Nature of the experiment: ARFGAP1 inhibitor hit confirmation, biochemical, fluorescence polarization, triplicate (AID 651608).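 Also: 0% = Arfgap1 plus ARF1-GTP with DMSO and 100% = wells lacking Arfgap1.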 Particulars: ARFGAP1-stimulated ARF1 GTP hydrolysis, GDP tracer FP; at 16.5 µM; hits give high values. The gist of the method: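 Assay system: purified rat Arfgap1 GAP domain with human ARF1; signal: GDP tracer fluorescence polarization; reagent: GTP-loaded human ARF1 missing its first 17 residues; benchmarks: high control wells lacking Arfgap1; medium: HEPES-based assay buffer at pH 7.5; incubation: reaction 120 min at 25 °C after 20 min pre-incubation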
ADP-ribosylation factor GTPase-activating protein 1 (Rattus norvegicus), sequence (Q62848 whole entry, looked up, the tested form may be a part): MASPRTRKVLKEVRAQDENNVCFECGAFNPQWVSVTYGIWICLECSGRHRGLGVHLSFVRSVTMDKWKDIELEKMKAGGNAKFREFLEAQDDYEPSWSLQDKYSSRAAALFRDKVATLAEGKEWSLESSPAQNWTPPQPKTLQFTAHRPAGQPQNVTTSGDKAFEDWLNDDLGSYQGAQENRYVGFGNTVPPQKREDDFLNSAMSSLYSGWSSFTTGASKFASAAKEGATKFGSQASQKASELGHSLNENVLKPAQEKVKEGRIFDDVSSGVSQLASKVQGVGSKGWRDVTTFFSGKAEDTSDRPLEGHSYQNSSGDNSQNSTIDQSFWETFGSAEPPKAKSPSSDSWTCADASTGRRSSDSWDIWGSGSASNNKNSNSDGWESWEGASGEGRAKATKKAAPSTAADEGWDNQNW
On to `COCCNc1cc(-c2ccccc2)nc2cc(-c3cccc(F)c3)nn12`, for which the inhibition is 10.8%.

For the compound `Nc1ccc(S(=O)(=O)Nc2nccc(/C=C/c3ccc(Br)s3)n2)cc1`, the inhibition was -3.16%.

For the compound `COc1ccc(C(N)c2csc(NC(=O)Nc3cccc(C(F)(F)F)c3)n2)cc1` (configuration not stated), the inhibition is 19.2%.

Turning to `COc1ccc(/C=C2\SC(=S)N(CCCC(=O)NC3CCCC3)C2=O)cc1OC`, the inhibition is -4.01%.

Turning to `O=C(Nc1cccc(-c2nc3ccccc3[nH]2)c1)c1ccc(C(=O)Nc2cccc(-c3nc4ccccc4[nH]3)c2)cc1`, the inhibition is 60.7% (active). Take `Cc1ccc(-n2ncc3c2ncn2nc(-c4ccco4)nc32)c(C)c1`: the inhibition was 3.31%.

As for `COc1ccc(C(CNC(=O)c2cccc(S(=O)(=O)Nc3ccccc3Cl)c2)N2CCOCC2)cc1` (configuration not stated), the inhibition is 4.17%. The same measure for `O=C(O)CSCc1ccc(C(=O)O)o1`: 5.16%; for `COc1ccccc1OCC(=O)OCn1c(SC)nnc(C)c1=O`: 0.34%; for `CC1CCc2[nH]c3ccc(C(=O)N(C)CC(=O)Nc4cccc(F)c4)cc3c2C1` (configuration not stated): 1.73%. In the case of `O=C(O)CCn1cc(/C=C/C(=O)c2ccc(Cl)cc2)c(-c2cccc(Br)c2)n1` it was -2.84%; in that of `Cn1c(=O)[nH]c(=O)c2c1nc(N1CCN(CCO)CC1)n2CCSc1nc2ccccc2s1`, -2.06%; in that of `COc1ccc(CNC(=O)C(Cc2ccccc2)n2cccc2)cc1` (configuration not stated), 2%. The same measure for `CN(C)CCNC(=O)c1ccc(-c2cn3c(-c4ccc(Oc5ccccc5)cc4)cnc3cn2)cc1`: 48.8% (active); for `OC(COc1cccc(OCC(O)CN2CCCC2)c1)CN1CCCC1` (configuration not stated): 1.32%; for `COc1ccc(-c2csc(Nc3ccc(O)cc3)n2)cc1`: 4.53%. Turning to `Cc1ccc2nc(N3C(=O)C(O)=C(C(=O)c4ccco4)C3c3cccc(O)c3)sc2c1` (configuration not stated), the inhibition is 18.3%. The same measure for `O=C(NC1CCCCC1)c1ccc(CNc2c(N3CCOCC3)c(=O)c2=O)cc1`: -1.66%; for `CCNS(=O)(=O)c1ccc(NC(=O)Nc2cccc(C(F)(F)F)c2)cc1`: 18.2%. In the case of `COc1ccc(-n2nc3c(N4CCC(C(=O)NCc5ccccc5)CC4)nnc(C)c3c2C)cc1` it was 44% (active); in that of `CCN(CC)c1ccc(NC(=O)CN2CCN(c3ccccn3)CC2)cc1`, -5.51%. The same measure for `c1ccc(-c2cc(-c3nnc4sc(-c5ccccn5)nn34)[nH]n2)cc1`: 36.3% (active).

The record behind these values is PubChem BioAssay AID651608 (The Scripps Research Institute Molecular Screening Center, 2012).
